Bioassay records deposited in PubChem by The Scripps Research Institute Molecular Screening Center.
rCAG RNA binder = binds r(CAG) RNA repeats; AID 651821; r(CAG) RNA repeat, TO-PRO-1 dye displacement fluorescence; inhibition, % at 3 µM; actives 1.3% (n = 370,000);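 active = inhibition above the plate cutoff, the mean of all test compounds on that plate plus 3 SD, cut at about 35% in these data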;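 also: 0% = DMSO alone and 100% = 100 µM mitoxantrone as full dye displacement; higher means more dye released from RNA so lower well fluorescence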
HTRA1 inh = inhibitors of human serine peptidase HTRA1; Q92743; recombinant HTRA1, FP-rhodamine activity-based probe, fluorescence polarization; inhibition, % at 5.96 µM; actives 0.5% (n = 340,000); in the data active = inhibition above about 36%;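 also: 0% = enzyme with DMSO and 100% = wells lacking enzyme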
ABHD4 inh = inhibits mouse alpha/beta hydrolase domain 4; purified mABHD4, FP-Rh probe fluorescence polarization; inhibition, % at 8.92 µM; Q8VD66; actives 0.54% (n = 370,000);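 active = inhibition exceeding the mean over every tested compound plus 3 SD, cut at about 30% in these data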;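 also: 0% = plate median of compound wells and 100% = S159A mutant with DMSO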
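system = mouse ABHD4 enzyme, wild type | medium = HEPES pH 7.0, NaCl, Pluronic buffer | also added = FP-Rh probe | incubation = Enzyme–compound pre-incubation 45 min, then probe 60 min, both 25 °C | technique = fluorescence polarization, excitation 525 nm, emission 598 nm, BODIPY TMR filters | controls = S159A mutant high control, sample median low control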
SIAE primary = inhibitors of human sialic acid acetylesterase SIAE; SIAE FP-Rh probe binding, fluorescence polarization; actives 0.69% (n = 370,000); inhibition, % at 9.66 µM; Q9HAT2;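 active = inhibition above a cutoff: mean of compounds within the control limits plus 3 SD of those, cut at about 17% in these data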;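 also: 0% = plate median of compound wells and 100% = probe without SIAE protein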
Target sequence (Q9HAT2 whole entry, looked up): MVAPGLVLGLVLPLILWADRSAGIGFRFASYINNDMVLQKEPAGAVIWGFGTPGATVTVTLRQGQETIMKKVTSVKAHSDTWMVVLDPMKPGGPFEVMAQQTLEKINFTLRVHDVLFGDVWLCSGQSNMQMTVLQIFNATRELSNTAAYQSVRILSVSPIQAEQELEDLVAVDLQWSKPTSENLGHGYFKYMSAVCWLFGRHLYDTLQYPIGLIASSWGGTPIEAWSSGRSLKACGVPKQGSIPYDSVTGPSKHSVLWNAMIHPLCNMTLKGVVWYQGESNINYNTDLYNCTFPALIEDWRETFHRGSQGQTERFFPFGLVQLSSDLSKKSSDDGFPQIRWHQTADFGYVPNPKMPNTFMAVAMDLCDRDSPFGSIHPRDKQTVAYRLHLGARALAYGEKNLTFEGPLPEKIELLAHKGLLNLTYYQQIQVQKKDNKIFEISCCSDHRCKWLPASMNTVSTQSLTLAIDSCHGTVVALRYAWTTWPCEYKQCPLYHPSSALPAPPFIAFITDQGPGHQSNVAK
TCR-CD3 inh = human TCR-CD3 binding inhibition; TAMRA-labeled TCR probe fluorescence, biochemical; inhibition, % at 9.4 µM; actives 0.37% (n = 360,000);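 also: recombinant mutant TCR 2C K166C tagged with TAMRA read by polarization; 0% = receptor in buffer alone and 100% = receptor with positive control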
HTRA1 inh conf = HTRA1 (human) inhibition, confirmation. shares compounds with HTRA1 inh. recombinant HTRA1, FP-rhodamine activity-based probe, fluorescence polarization. inhibition, % at 5.96 µM. actives 66% (n = 1,600). AID 540248;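 active = mean inhibition over three repeats above a set limit taken from the earlier primary screen, cut at about 37% in these data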;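 also: 0% = HTRA1 with DMSO and 100% = wells lacking HTRA1; inhibitors block probe binding so polarization drops and inhibition rises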
BSA probe FL = counter-screen for TCR-CD3 interaction inhibitors: BSA probe; TAMRA-labeled BSA probe fluorescence counterscreen; shares compounds with TCR-CD3 inh; actives 10% (n = 1,200); inhibition, % at 9.4 µM; in the data active = inhibition above about 23%;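 also: 0% = buffer low control and 100% = reference high control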
TCR-CD3 inh conf = confirmation of human TCR-CD3 interaction inhibitors; shares compounds with TCR-CD3 inh; TAMRA-labeled TCR probe fluorescence binding assay; inhibition, % at 9.4 µM; actives 48% (n = 1,200)
rCAG bind conf = r(CAG) RNA repeat binding, confirmation; shares compounds with rCAG RNA binder; TO-PRO-1 dye displacement fluorescence; inhibition, % at 3 µM; actives 70% (n = 4,300); AID 652065;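 active = inhibition above a per-plate cutoff, the mean inhibition of sample wells plus 3 SD, cut at about 35% in these data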;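 also: loss of TO-PRO-1 fluorescence as compound displaces dye from 1x1 AA loop RNA; 0% = DMSO only wells and 100% = 100 µM mitoxantrone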
DNA CAG counter = counter-screen for rCAG RNA binders: DNA CAG dye complex inhibitors | AID 652068 | inhibition, % at 3 µM | actives 94% (n = 4,300) | shares compounds with rCAG RNA binder | d(CAG) DNA oligo TO-PRO-1 dye displacement, fluorescence;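 active = inhibition above its plate's cutoff, the mean test-well inhibition plus 3 SD, cut at about 4.8% in these data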;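 also: 0% = DNA dye mix with DMSO and 100% = 100 µM mitoxantrone; hits displace the dye from DNA and so lower well fluorescence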
ABHD4 confirm = confirmation of mouse ABHD4 inhibitors; shares compounds with ABHD4 inh; purified mABHD4, FP-Rh probe fluorescence polarization; inhibition, % at 8.92 µM; actives 55% (n = 1,800); AID 720658;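 active = mean inhibition across replicates above the hit cutoff set in the primary screen, cut at about 30% in these data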;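 also: 0% = wild-type ABHD4 with DMSO and 100% = catalytically dead S159A mutant with DMSO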
* hit, by the source's call; · = not tested or not shown; + = active, no number. In the library only some 2.5% were active in any assay of this set; here they are far more common. Rule as the data show it, unless noted: active = inhibition above about 19%; inactive = the rest.

SMILES | rCAG RNA binder | HTRA1 inh | ABHD4 inh | SIAE primary | TCR-CD3 inh | HTRA1 inh conf | rCAG bind conf | DNA CAG counter | others
CC1(C)CC(NC(=O)COc2ccc(Cl)cc2Cl)CC(C)(C)N1 | 3 | -5 | -3 | 4 | 1 | · | · | ·
CC(C1SC(=S)NC1=O)C1SC(=S)NC1=O (stereo unspecified) | 16 | 60* | 46* | -3 | 7 | 47* | · | · | ABHD4 confirm=20
O=C1c2cccc(Cl)c2C(=O)c2c1cccc2N1CCCC1 | 3 | 65* | 66* | 8 | -7 | 65* | · | · | ABHD4 confirm=85*
CC1CCN(C(c2nnnn2CCc2ccccc2)C(C)C)CC1 (stereo unspecified) | -8 | -1 | 2 | -2 | -5 | · | · | ·
Cc1ccccc1COc1ccc(-c2nn[nH]n2)cc1 | 11 | 1 | -10 | -7 | -3 | · | · | ·
COc1ccc(N(C)S(=O)(=O)c2ccc(Cl)c(C(=O)NNC(=O)c3ccccc3O)c2)cc1 | 40* | 42* | 1 | 13 | 26* | 32 | 30 | 10* | BSA probe FL=3;TCR-CD3 inh conf=18
O=c1cc2oc3cc(O)c(O)cc3c(-c3ccccc3[N+](=O)[O-])c-2cc1O | 30 | 59* | 53* | 14 | 101* | 68* | · | · | BSA probe FL=-13;TCR-CD3 inh conf=83*;ABHD4 confirm=55*
Cc1ccnc(Nc2nc(-c3ccc(O)c(O)c3)cs2)c1 | 34 | 74* | 42* | 16 | 10 | 85* | · | · | ABHD4 confirm=47*
O=c1[nH]nc(CNc2ccc(O)cc2)c2ccccc12 | 6 | 85* | 82* | 79* | 89* | 9 | · | · | BSA probe FL=12;TCR-CD3 inh conf=12;ABHD4 confirm=37*
O=C(NNC(=O)c1cc2cc(Br)ccc2oc1=O)c1ccc(O)cc1O | 55* | 58* | 27 | -8 | 46* | 83* | 21 | 5.3* | BSA probe FL=-15;TCR-CD3 inh conf=35*
COc1cc(/C=C2\C(=O)ON=C2c2ccc(Cl)cc2)ccc1O | 11 | · | 2 | -8 | -1 | · | · | ·
CN(c1ccccc1)S(=O)(=O)c1ccc(NC(=O)c2ccccc2C(=O)O)cc1 | 0 | -1 | 8 | -5 | 5 | · | · | ·
CCN1CCN(C(=O)CCCn2c(C)c3cnn(-c4ccccc4)c(=O)c3c2C)CC1 | 2 | 2 | 2 | -1 | 1 | · | · | ·
CC1CCCN(C(=O)c2ccc3c(c2)OCCO3)C1 (stereo unspecified) | -2 | 6 | -5 | -5 | -1 | · | · | ·
Cc1cccc2sc(NNC(=O)c3ccc(S(=O)(=O)N4CCCC(C)C4)cc3)nc12 (stereo unspecified) | 53* | 45* | 21 | 16 | -3 | 41* | 45* | 19*
O=C1CC(=Nc2ccc([N+](=O)[O-])cc2)NN1c1c(Cl)cc(Cl)cc1Cl | 49* | 49* | 65* | 10 | -4 | 35 | 49* | 32*
COc1cc(NCCCC(C)N)c2ncccc2c1 (stereo unspecified) | 9 | 62* | 47* | 44* | 62* | 12 | · | · | BSA probe FL=22;TCR-CD3 inh conf=14;ABHD4 confirm=27
N#C/C(=C(/O)COc1ccccc1)c1nc2ccccc2s1 | 6 | 1 | 5 | -4 | -3 | · | · | ·
Cc1ccc(-c2[nH]ncc2/C=N/n2c(COc3ccccc3)nc3ccccc3c2=O)cc1 | 8 | -38 | -10 | -17 | 3 | · | · | ·
CCCCCCCCCCCCCCCC(O)C[N+](C)(C)CCO (stereo unspecified) | 7 | + | 38* | 1 | -5 | 66* | · | · | ABHD4 confirm=51*
Cc1cc(C)c2nc(NNC(=O)c3ccc(S(=O)(=O)N4CCCCC4)cc3)sc2c1 | 55* | 49* | 15 | 10 | -3 | 24 | 38* | 15*
CC(=O)OC(C(=O)NC1CCCCC1)c1cccc(F)c1 (stereo unspecified) | 0 | 2 | 7 | 5 | 8 | · | · | ·
Cn1cccc1/C=C1\CCC/C(=C\c2cccn2C)C1=O | -52 | -10 | 9 | -14 | 3 | · | · | ·
Cc1c(C(=O)NNC(=O)c2ccccc2O)oc2ccc(Br)cc12 | 40* | 41* | -8 | -10 | 39* | 69* | 39* | 21* | BSA probe FL=-14;TCR-CD3 inh conf=24*
Nc1scc2c(C(=O)N/N=C/c3ccc(Cl)cc3)nn(-c3ccccc3)c(=O)c12 | 41* | 41* | 44* | 12 | 12 | -4 | 25 | 16* | ABHD4 confirm=20
SMILES | rCAG RNA binder | HTRA1 inh | ABHD4 inh | SIAE primary | TCR-CD3 inh | HTRA1 inh conf | rCAG bind conf | DNA CAG counter | others
Cc1cccc2c(N=Nc3ccc(S(=O)(=O)Nc4cccc(Cl)c4)cc3[N+](=O)[O-])c(O)[nH]c12 | 24 | 37* | 43* | 3 | 3 | 28 | · | · | ABHD4 confirm=-43
NC(=S)NN=Cc1nccc2c(C(F)(F)F)cccc12 | 7 | 69* | 31* | 6 | -3 | 80* | · | · | ABHD4 confirm=32*
Oc1ccc(-c2csc(Nc3ccccn3)n2)cc1O | 26 | 64* | 31* | 13 | 15 | 80* | · | · | ABHD4 confirm=40*
O=C(/C=C/c1ccc(O)c(O)c1)c1ccccc1O | 14 | 60* | 36* | -10 | 7 | 68* | · | · | ABHD4 confirm=27
CNc1ccc(Br)cc(C(=O)/C=C/c2ccc(OC)cc2)c1=O | 42* | 45* | 41* | 5 | -1 | 32 | 40* | 15*
CCCCCCCCCCCCCCCC[N+](C)(C)CCl | 7 | 65* | 50* | -3 | 11 | 74* | · | · | ABHD4 confirm=12
CCOc1ccc(C(=O)NCC(=O)OCC(=O)N2CCCCC2)cc1 | -3 | 1 | -2 | -1 | -2 | · | · | ·
O=C(CSCC(=O)NC1CCCC1)Nc1ccccc1 | 1 | 0 | 6 | 7 | 1 | · | · | ·
O=C(Nc1nc(-c2ccco2)c(-c2ccco2)s1)c1ccc(F)cc1F | 29 | 8 | 8 | 16 | 1 | · | · | ·
Cc1ccc(S(=O)(=O)Nc2nc3ccc(S(C)(=O)=O)cc3s2)cc1 | 15 | 0 | 1 | -5 | 1 | · | · | ·
Cc1cccc(N2C(=O)N3[C@H](c4ccc(F)cc4)[C@@H]4C(=O)N(C5CCCCC5)C(=O)[C@@H]4[C@]3(Cc3ccc(Cl)cc3)C2=O)c1 | 5 | -6 | -1 | -14 | 5 | · | · | ·
O=C(Cn1nc(-c2ccccc2)ccc1=O)NCc1ccc2c(c1)OCO2 | -3 | -6 | 1 | 2 | 9 | · | · | ·
CCCC(C)(C)C(=O)N1CCC1(C)C(=O)NS(=O)(=O)c1cccc(Cl)c1 (stereo unspecified) | 13 | · | -1 | -6 | -1 | · | · | ·
